From the array DNA melting data of Ke et al. (doi:10.1101/2024.01.08.574731)

What was measured:
[1] = folding enthalpy; higher = less favourable; fluorescence melt of hairpins on a sequencing array, two-state fit; settings: sodium 0.088 M
Summary of the method: (§1)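 Cy3 fluorescence of library hairpins on a sequenced MiSeq flow cell, with annealed Cy3 and quencher oligos, was imaged in 50 mM Na-HEPES pH 8.0, 25 mM NaCl in 2.5 °C steps up to 60 °C. Signals were normalised to pre-quench Cy3 and to control variants. Melting temperature and folding enthalpy came from bootstrapped two-state fits, inverse-variance combined over four replicates. Fitted temperatures were raised by 9.35 °C to match UV melts.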

[2] = melting temperature; fluorescence melt of hairpins on a sequencing array, two-state fit, raised by 9.35 °C to match UV melts; settings: sodium 0.088 M
Summary of the method: as §1

Sequence | folding enthalpy [1] [kcal/mol] | Tm [2] [°C]
GATCATAAAATGATC ((((((...)))))) | -30.7 | 48
GATCATAAAGATGATC ((((((....)))))) | -24.4 | 40
GATCATAACCATGATC ((((((....)))))) | -35.7 | 47.4
GATCATAAGAATGATC ((((((....)))))) | -27.7 | 40.1
GATCATAAGATGATC ((((((...)))))) | -31.1 | 46.6
GATCATACACATGATC ((((((....)))))) | -36 | 47.2
GATCATACTGATGATC ((((((....)))))) | -30.2 | 46.3
GATCATAGCGATGATC ((((((....)))))) | -44.1 | 46.9
GATCATAGGATGATC ((((((...)))))) | -30.8 | 48.3
GATCATAGGCATGATC ((((((....)))))) | -32.4 | 48.5
GATCATAGGTATGATC ((((((....)))))) | -40.5 | 49.1
GATCATATAGATGATC ((((((....)))))) | -36.2 | 45.6
GATCATCACGATGATC ((((((....)))))) | -42.6 | 51.8
GATCATCATATGATC ((((((...)))))) | -35.5 | 47.2
GATCATCCAGATGATC ((((((....)))))) | -37.5 | 50.3
GATCATCCTAATGATC ((((((....)))))) | -35 | 49
GATCATCGCCATGATC ((((((....)))))) | -35.7 | 46.3
GATCATCGCTATGATC ((((((....)))))) | -38.8 | 47.2
GATCATCTCAATGATC ((((((....)))))) | -41.6 | 48.9
GATCATGAACATGATC ((((((....)))))) | -41 | 54
GATCATGACAATGATC ((((((....)))))) | -40.6 | 56.6
GATCATGACCATGATC ((((((....)))))) | -41.5 | 55.2
GATCATGCACATGATC ((((((....)))))) | -41.5 | 56.3
GATCATGCCTATGATC ((((((....)))))) | -42.4 | 52.3

Sequence | folding enthalpy [1] [kcal/mol] | Tm [2] [°C]
GATCATGCGGATGATC ((((((....)))))) | -34.1 | 47
GATCATGGAAACACGATC ((((.((....)).)))) | -22.9 | 33.8
GATCATGGAAACATGATC (((((((....))))))) | -35.3 | 56.2
GATCATGGCATGATC ((((((...)))))) | -44 | 51.3
GATCATGGGGATGATC ((((((....)))))) | -29.2 | 46.5
GATCATGGTCATGATC ((((((....)))))) | -38 | 51.8
GATCATGTCATGATC ((((((...)))))) | -32.5 | 51.3
GATCATGTGAATGATC ((((((....)))))) | -39.3 | 54.6
GATCATGTTATGATC ((((((...)))))) | -36.1 | 50.3
GATCATTAAGATGATC ((((((....)))))) | -34.8 | 46.4
GATCATTACGATGATC ((((((....)))))) | -34.9 | 48.5
GATCATTATCATGATC ((((((....)))))) | -38.9 | 45.8
GATCATTATTATGATC ((((((....)))))) | -32.2 | 47.5
GATCATTCAAATGATC ((((((....)))))) | -34 | 47.3
GATCATTCAATGATC ((((((...)))))) | -30.6 | 47.1
GATCATTGGCATGATC ((((((....)))))) | -30.3 | 45.5
GATCATTGGTATGATC ((((((....)))))) | -31.8 | 46.3
GATCATTGTAATGATC ((((((....)))))) | -36 | 50.3
GATCATTTACATGATC ((((((....)))))) | -35.2 | 46.3
GATCATTTCGATGATC ((((((....)))))) | -41.6 | 49.2
GATCATTTGCATGATC ((((((....)))))) | -34.4 | 46.4
GATCCAAACATGGATC ((((((....)))))) | -32.7 | 50.8
GATCCAAAGTTGGATC ((((((....)))))) | -35.2 | 49.8
GATCCAACATTGGATC ((((((....)))))) | -43.3 | 50

Sequence | folding enthalpy [1] [kcal/mol] | Tm [2] [°C]
GATCCAACTATGGATC ((((((....)))))) | -39.6 | 49.6
GATCCAACTGTGGATC ((((((....)))))) | -32.6 | 49.1
GATCCAAGATGGATC ((((((...)))))) | -34 | 49
GATCCAAGGGTGGATC ((((((....)))))) | -32 | 48.4
GATCCAAGGTTGGATC ((((((....)))))) | -37.5 | 51.4
GATCCAAGTGTGGATC ((((((....)))))) | -32.3 | 50.3
GATCCAATGCTGGATC ((((((....)))))) | -32.5 | 49.1
GATCCAATGGTGGATC ((((((....)))))) | -29.4 | 48.3
GATCCACAGTGGATC ((((((...)))))) | -40.5 | 49.7
GATCCACAGTTGGATC ((((((....)))))) | -41 | 49.3
GATCCACATTTGGATC ((((((....)))))) | -36.8 | 50.7
GATCCACCACTGGATC ((((((....)))))) | -36.9 | 49.4
GATCCACCATTGGATC ((((((....)))))) | -31.5 | 49.4
GATCCACCCATGGATC ((((((....)))))) | -34.2 | 50.7
GATCCACCGTGGATC ((((((...)))))) | -37.4 | 48.5
GATCCACCGTTGGATC ((((((....)))))) | -36.5 | 49.7
GATCCACCTCTGGATC ((((((....)))))) | -33 | 49
GATCCACCTGTGGATC ((((((....)))))) | -42.1 | 63.8
GATCCACGAAAGTGAATC (((.(((....))).))) | -24.2 | 42.4
GATCCACGAAAGTGATC (((.(((....)))))) | -21.4 | 41.3
GATCCACGAAAGTGTATC (((.(((....))).))) | -24.2 | 37.6
GATCCACGCCTGGATC ((((((....)))))) | -36.9 | 52.3
GATCCACGTCTGGATC ((((((....)))))) | -38.3 | 49.5
GATCCACTACTGGATC ((((((....)))))) | -35.5 | 49.7

Sequence | folding enthalpy [1] [kcal/mol] | Tm [2] [°C]
GATCCACTAGTGGATC ((((((....)))))) | -40.6 | 62.3
GATCCACTATGGATC ((((((...)))))) | -30.6 | 52.7
GATCCAGAACTGGATC ((((((....)))))) | -37.6 | 56.4
GATCCAGAAGTGGATC ((((((....)))))) | -35.5 | 52.1
GATCCAGAATTGGATC ((((((....)))))) | -34.7 | 57.2
GATCCAGACTGGATC ((((((...)))))) | -36.9 | 52
GATCCAGAGGTGGATC ((((((....)))))) | -28.5 | 47.8
GATCCAGCCATGGATC ((((((....)))))) | -38.8 | 58.7
GATCCAGCCCTGGATC ((((((....)))))) | -48 | 54.1
GATCCAGCGGTGGATC ((((((....)))))) | -44.3 | 50.8
GATCCAGCGTGGATC ((((((...)))))) | -27.4 | 50.5
GATCCAGCGTTGGATC ((((((....)))))) | -44.2 | 49.6
GATCCAGCTCTGGATC ((((((....)))))) | -41.1 | 54
GATCCAGGACTGGATC ((((((....)))))) | -41.1 | 56.2
GATCCAGGGTTGGATC ((((((....)))))) | -34.2 | 50.8
GATCCAGGTATGGATC ((((((....)))))) | -35.1 | 58
GATCCAGGTCTGGATC ((((((....)))))) | -37.4 | 55
GATCCAGTATGGATC ((((((...)))))) | -39.8 | 60.1
GATCCAGTCCTGGATC ((((((....)))))) | -44.6 | 56.5
GATCCAGTTCTGGATC ((((((....)))))) | -39.6 | 55.5
GATCCATAGATGGATC ((((((....)))))) | -33.5 | 51.2
GATCCATCCTTGGATC ((((((....)))))) | -44.2 | 53.6
GATCCATCGGTGGATC ((((((....)))))) | -39.5 | 50.6
GATCCATCGTGGATC ((((((...)))))) | -36.9 | 50.8
